Source: ChEMBL document CHEMBL5649170, “Sustained microglial depletion with CSF1R inhibitor impairs parenchymal plaque development in an Alzheimer's disease model” (Nat Commun, 2019)
pIC50: −log10 of the molar value. Calls of active or inactive are those of the source. The rule behind the calls is not given here.

Key:
Mus musculus [1] = experiment: Antialzheimer activity in 5XFAD mouse assessed as reduction in plaque pathology in […] cortex at 600 ppm administered as rodent chow starting from 1.5 months and measured after 5 months by immunolabeling based confocal microscopic analysis; assay type: functional, organism-based; conditions: route po, time 3.5 months
Procedure, shortened: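 5xFAD mice received 600 ppm PLX3397 in AIN-76A chow from 1.5 to 5 months of age. Brain sections were stained with Thio-S for dense-core plaques and immunolabeled for IBA1, then examined by confocal microscopy.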

[2] = target: T1, Macrophage colony-stimulating factor 1 receptor (Mus musculus) (UniProt P09581); experiment: In vivo inhibition of CSF1R in 5XFAD mouse assessed as reduction in plaque pathology in […] cortex at 600 ppm administered as rodent chow starting from 1.5 months and measured after 5 months by immunolabeling based confocal microscopic analysis; conditions: route po, time 3.5 months
T1 sequence (whole entry): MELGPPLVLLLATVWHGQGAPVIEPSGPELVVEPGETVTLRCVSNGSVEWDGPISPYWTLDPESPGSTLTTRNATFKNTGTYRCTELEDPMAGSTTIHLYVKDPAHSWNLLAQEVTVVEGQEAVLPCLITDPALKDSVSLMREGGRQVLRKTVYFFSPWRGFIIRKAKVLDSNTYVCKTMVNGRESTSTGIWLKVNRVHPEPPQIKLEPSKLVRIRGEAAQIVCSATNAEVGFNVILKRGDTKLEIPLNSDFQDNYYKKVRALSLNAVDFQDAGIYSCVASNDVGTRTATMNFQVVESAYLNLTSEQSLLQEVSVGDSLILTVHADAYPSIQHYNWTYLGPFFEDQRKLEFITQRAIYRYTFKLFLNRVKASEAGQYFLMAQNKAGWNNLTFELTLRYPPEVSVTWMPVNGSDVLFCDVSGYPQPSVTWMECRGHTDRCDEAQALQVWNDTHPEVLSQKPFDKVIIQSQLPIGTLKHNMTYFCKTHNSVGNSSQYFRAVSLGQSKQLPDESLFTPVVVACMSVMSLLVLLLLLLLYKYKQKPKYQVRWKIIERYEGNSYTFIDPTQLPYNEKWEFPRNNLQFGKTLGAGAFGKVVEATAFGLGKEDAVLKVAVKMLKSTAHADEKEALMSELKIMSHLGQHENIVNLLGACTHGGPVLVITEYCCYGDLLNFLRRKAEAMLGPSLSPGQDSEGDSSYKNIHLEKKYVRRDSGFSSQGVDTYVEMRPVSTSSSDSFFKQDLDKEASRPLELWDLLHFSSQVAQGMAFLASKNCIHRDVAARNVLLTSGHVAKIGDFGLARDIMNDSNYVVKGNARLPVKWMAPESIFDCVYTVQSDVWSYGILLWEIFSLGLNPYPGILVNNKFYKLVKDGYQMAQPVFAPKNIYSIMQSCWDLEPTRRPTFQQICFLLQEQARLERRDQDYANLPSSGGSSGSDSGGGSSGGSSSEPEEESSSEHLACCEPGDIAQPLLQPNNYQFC

[3] = target: MAP/microtubule affinity-regulating kinase 4 (Homo sapiens, UniProt Q96L34); experiment: Inhibition of MARK4 (unknown origin)
[4] = Prevention of Gls gene downregulation in 5XFAD mouse hippocampus assessed as percent change in Reads Per kilo base per Million mapped reads at 1200 ppm administered as rodent chow starting from 1.5 months and measured after 7 months by RNA-Seq analysis (reference value: 58.522 to 73.849 %); assay type: functional; conditions: route po, time 5.5 months, 4015 h
[5] = Oral bioavailability in mouse at 45 mg/kg administered as single via gavage; assay type: ADME, organism-based; conditions: in vivo
Mus musculus [6] = experiment: Antialzheimer activity in 5XFAD mouse assessed as microglial elimination in thalamus by measuring reduction in Thio-S positive plaques at 1200 ppm administered as rodent chow for 14 weeks by Thio-S staining based confocal microscopic analysis; assay type: functional, organism-based; conditions: route po
[7] = target: Vascular endothelial growth factor receptor 3 (Homo sapiens, UniProt P35916); experiment: Inhibition of FLT4 (unknown origin)
[8] = target: Interleukin-1 receptor-associated kinase 4 (Homo sapiens, UniProt Q9NWZ3); experiment: Inhibition of IRAK4 (unknown origin)
[9] = target: MAP kinase-activated protein kinase 5 (Homo sapiens, UniProt Q8IW41); experiment: Inhibition of MAPKAPK5 (unknown origin)
[10] = Effect on Cst7 gene expression in wild type mouse hippocampus at 1200 ppm administered as rodent chow starting from 1.5 months and measured after 7 months by RNA-Seq analysis (reference value: 0.079 to 0.447 RPKM); assay type: functional; conditions: route po, time 5.5 months, 4015 h
Mus musculus [11] = experiment: Antialzheimer activity in 5XFAD mouse assessed as average speed at 1200 ppm administered as rodent chow for 10 to 24 weeks by Open field test (reference value: 0.024 to 0.076 meter/s); assay type: functional; conditions: route po, time 10-24 weeks
Rhodopsin kinase GRK7 = Rhodopsin kinase GRK7 (Homo sapiens, UniProt Q8WTQ7); experiment: Inhibition of GRK7 (unknown origin)
[12] = target: T1, Macrophage colony-stimulating factor 1 receptor (Mus musculus); experiment: In vivo inhibition of CSF1R in wildtype mouse assessed as number of Iba1 positive cells per FOV in thalamus cortex at 1200 ppm administered as rodent chow starting from 1.5 months to 4 months followed by compound removal and measured after 1 months by immunolabelling based confocal microscopic analysis (reference value: 232 to 320); assay type: functional; conditions: route po, time 2.5 months
[13] = Oral bioavailability in female rat at 45 mg/kg administered as single via gavage; assay type: ADME, organism-based; conditions: in vivo
[14] = target: T1, Macrophage colony-stimulating factor 1 receptor (Mus musculus); experiment: In vivo inhibition of CSF1R in wildtype mouse assessed as iron reactivity by measuring hemosiderin intensity of prussian blue staining in thalamus at 1200 ppm administered as rodent chow starting from 1.5 months and measured after 4 months by confocal microscopic analysis (reference value: 0.1 to 2.451 a.u.); assay type: functional; conditions: route po, time 2.5 months
Procedure, shortened: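 Wild-type or 5xFAD mice fed PLX5622 (1200 ppm) in AIN-76A chow from 1.5 months of age, examined in 4- and 7-month-old cohorts. Brain sections stained with a Prussian blue kit per kit instructions to detect iron deposits (microbleeds).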

[15] = target: Fibroblast growth factor receptor 3 (Homo sapiens, UniProt P22607); experiment: Inhibition of FGFR3 (unknown origin)
[16] = target: cGMP-dependent protein kinase 1 (Homo sapiens, UniProt Q13976); experiment: Inhibition of PRKG1 (unknown origin)
[17] = Effect on Cst7 gene expression in wild type mouse cortex at 1200 ppm administered as rodent chow starting from 1.5 months and measured after 7 months by RNA-Seq analysis (reference value: 0.102 to 0.891 RPKM); assay type: functional; conditions: route po, time 5.5 months, 4015 h
[18] = Effect on Siglech gene expression in 5XFAD mouse cortex at 1200 ppm administered as rodent chow starting from 1.5 months and measured after 7 months by RNA-Seq analysis (reference value: 5.048 to 7.930 RPKM); assay type: functional; conditions: route po, time 5.5 months, 4015 h
[19] = Effect on ccl6 gene expression in 5XFAD mouse hippocampus at 1200 ppm administered as rodent chow starting from 1.5 months and measured after 7 months by RNA-Seq analysis (reference value: 5.688 to 8.240 RPKM); assay type: functional; conditions: route po, time 5.5 months, 4015 h

MAP kinase-activated protein kinase 5, sequence (Q8IW41 whole entry): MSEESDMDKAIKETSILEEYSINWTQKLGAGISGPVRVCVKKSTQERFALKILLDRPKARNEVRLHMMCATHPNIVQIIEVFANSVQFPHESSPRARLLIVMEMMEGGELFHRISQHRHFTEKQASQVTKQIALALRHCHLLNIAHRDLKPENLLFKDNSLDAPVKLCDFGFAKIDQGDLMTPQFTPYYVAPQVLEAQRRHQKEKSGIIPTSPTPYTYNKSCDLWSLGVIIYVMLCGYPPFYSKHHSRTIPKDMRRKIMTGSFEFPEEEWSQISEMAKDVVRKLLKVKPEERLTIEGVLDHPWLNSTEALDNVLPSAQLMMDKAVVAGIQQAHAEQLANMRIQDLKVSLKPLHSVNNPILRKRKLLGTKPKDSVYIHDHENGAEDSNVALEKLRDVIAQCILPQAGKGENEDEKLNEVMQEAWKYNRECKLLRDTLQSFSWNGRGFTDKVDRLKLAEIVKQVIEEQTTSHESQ
Rhodopsin kinase GRK7, sequence (Q8WTQ7 whole entry): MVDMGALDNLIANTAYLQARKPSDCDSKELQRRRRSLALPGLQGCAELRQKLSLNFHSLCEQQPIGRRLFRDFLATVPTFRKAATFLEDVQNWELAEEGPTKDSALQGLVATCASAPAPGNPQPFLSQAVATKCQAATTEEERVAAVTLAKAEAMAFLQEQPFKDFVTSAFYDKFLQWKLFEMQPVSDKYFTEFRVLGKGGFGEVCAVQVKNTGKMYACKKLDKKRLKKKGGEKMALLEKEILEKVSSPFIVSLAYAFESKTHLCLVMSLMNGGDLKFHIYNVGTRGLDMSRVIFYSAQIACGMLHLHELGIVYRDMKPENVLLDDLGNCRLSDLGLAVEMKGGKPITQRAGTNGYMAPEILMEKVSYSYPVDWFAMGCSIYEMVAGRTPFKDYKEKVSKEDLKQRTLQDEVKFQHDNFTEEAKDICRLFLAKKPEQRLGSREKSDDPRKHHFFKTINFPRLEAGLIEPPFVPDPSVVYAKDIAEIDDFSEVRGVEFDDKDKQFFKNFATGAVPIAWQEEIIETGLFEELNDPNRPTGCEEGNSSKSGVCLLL
Vascular endothelial growth factor receptor 3, sequence (P35916 whole entry): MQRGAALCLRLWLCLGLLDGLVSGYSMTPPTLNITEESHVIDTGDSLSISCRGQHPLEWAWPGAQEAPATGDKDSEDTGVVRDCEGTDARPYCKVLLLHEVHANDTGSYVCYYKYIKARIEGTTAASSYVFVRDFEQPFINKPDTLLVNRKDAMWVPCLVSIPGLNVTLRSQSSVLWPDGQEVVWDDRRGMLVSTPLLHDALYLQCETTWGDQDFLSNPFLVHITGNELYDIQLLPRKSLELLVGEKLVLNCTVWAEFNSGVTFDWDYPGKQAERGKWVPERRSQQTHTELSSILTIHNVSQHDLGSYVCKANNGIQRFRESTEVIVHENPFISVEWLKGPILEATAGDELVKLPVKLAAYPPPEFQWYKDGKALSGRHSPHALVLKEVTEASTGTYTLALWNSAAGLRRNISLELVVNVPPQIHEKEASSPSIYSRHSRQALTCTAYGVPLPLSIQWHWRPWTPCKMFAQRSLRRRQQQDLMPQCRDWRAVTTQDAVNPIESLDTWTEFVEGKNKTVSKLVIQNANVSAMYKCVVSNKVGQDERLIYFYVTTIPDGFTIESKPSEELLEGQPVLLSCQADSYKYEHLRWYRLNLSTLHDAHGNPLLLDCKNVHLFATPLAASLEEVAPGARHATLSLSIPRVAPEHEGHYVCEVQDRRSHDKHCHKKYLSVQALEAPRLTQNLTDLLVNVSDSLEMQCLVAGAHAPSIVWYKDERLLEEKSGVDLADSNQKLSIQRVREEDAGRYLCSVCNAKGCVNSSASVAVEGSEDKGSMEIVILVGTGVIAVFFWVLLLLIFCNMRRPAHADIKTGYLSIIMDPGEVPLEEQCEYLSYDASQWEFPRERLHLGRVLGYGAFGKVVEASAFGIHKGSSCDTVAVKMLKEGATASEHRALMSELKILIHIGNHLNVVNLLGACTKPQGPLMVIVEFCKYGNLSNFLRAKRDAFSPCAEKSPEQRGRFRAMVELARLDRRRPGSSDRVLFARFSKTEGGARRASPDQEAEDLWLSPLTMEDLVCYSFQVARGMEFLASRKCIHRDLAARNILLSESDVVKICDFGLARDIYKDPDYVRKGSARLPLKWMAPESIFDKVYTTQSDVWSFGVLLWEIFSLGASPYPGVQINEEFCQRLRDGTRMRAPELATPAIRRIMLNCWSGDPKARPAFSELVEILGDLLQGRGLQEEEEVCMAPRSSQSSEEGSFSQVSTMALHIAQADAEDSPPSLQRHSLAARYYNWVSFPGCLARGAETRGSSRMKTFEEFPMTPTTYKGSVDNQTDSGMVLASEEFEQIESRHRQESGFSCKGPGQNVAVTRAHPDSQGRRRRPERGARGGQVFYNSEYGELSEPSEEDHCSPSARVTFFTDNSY
Fibroblast growth factor receptor 3, sequence (P22607 whole entry): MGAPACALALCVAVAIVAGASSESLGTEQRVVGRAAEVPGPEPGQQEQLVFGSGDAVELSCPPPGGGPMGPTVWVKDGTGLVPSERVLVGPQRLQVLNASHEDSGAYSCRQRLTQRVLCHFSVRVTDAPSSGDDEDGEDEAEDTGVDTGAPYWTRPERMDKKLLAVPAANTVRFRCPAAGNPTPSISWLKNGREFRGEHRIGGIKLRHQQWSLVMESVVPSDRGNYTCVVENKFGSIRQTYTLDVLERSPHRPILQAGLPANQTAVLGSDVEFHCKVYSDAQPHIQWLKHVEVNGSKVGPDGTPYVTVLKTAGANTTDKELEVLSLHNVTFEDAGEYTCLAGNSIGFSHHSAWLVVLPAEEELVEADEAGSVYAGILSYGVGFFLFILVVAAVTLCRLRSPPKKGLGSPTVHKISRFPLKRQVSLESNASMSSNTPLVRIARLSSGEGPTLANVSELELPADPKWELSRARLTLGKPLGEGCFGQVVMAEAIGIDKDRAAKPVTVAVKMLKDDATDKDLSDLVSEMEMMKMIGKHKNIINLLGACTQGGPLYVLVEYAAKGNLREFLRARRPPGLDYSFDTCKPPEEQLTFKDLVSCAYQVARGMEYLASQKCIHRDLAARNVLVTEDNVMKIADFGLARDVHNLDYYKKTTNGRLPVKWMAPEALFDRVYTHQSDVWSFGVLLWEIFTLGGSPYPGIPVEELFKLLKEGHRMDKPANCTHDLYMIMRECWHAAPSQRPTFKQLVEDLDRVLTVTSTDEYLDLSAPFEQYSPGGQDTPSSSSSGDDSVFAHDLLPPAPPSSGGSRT
cGMP-dependent protein kinase 1, sequence (Q13976 whole entry): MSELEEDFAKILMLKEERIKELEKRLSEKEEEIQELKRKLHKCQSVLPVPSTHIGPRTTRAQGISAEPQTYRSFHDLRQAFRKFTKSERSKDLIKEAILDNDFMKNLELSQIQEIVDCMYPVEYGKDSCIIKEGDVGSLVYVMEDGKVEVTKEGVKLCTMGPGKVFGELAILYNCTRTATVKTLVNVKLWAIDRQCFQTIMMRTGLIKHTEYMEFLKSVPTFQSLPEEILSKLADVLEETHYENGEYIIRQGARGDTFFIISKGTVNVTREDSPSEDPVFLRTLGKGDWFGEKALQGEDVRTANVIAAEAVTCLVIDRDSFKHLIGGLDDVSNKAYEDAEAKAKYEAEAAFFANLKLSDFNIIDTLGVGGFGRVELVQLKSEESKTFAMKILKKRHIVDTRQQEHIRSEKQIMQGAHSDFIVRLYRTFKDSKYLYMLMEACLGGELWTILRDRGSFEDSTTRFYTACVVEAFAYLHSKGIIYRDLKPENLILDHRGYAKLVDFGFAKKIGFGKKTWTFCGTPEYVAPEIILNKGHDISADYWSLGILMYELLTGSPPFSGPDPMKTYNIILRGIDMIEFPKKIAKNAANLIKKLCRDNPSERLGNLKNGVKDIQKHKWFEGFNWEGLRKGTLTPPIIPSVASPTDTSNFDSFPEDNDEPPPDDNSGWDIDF
Interleukin-1 receptor-associated kinase 4, sequence (Q9NWZ3 whole entry): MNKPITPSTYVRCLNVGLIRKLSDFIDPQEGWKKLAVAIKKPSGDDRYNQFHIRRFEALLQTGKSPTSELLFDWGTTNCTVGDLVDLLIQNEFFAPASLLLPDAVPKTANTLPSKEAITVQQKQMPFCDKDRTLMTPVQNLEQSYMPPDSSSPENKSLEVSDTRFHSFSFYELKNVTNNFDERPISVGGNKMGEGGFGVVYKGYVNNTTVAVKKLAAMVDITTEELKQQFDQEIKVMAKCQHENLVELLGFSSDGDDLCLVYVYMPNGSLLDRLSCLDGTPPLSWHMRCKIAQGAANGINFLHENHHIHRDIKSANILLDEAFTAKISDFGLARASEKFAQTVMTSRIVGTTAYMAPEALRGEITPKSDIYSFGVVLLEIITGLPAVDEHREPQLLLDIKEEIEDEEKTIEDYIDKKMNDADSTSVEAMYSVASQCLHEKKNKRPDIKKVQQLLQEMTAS
MAP/microtubule affinity-regulating kinase 4, sequence (Q96L34 whole entry): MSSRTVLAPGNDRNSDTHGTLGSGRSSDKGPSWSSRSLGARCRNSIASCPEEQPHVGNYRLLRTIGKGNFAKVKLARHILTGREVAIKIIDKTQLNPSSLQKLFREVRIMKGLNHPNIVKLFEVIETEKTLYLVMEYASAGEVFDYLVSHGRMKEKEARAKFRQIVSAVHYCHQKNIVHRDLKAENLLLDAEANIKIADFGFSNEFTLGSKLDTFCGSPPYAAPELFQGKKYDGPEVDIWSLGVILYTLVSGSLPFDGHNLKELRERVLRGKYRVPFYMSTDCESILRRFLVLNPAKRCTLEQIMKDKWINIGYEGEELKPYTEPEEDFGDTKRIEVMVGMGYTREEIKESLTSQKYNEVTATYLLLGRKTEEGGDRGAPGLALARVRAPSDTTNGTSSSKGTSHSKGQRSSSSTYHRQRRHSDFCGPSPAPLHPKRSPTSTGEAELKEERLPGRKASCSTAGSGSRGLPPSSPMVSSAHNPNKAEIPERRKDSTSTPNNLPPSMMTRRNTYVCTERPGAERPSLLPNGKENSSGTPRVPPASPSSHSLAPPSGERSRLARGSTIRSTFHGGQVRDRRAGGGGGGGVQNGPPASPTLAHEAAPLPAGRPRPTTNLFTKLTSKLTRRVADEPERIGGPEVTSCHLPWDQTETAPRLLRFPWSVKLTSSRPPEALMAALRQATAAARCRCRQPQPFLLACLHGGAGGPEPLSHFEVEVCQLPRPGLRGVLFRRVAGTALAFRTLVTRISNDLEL

| SMILES | Activity (Mus musculus [1]) | inhibition [2] | pIC50 [3] | Activity [4] [%] | bioavailability [5] [%] | Activity (Mus musculus [6]) | pIC50 [7] | pIC50 [8] | pIC50 [9] | Activity [10] [RPKM] | Activity (Mus musculus [11]) [meter/s] | pIC50 (Rhodopsin kinase GRK7) | Activity [12] | bioavailability [13] [%] | Flu intensity [14] [a.u.] | pIC50 [15] | pIC50 [16] | Activity [17] [RPKM] | Activity [18] [RPKM] | Activity [19] [RPKM] |
| --- | --- | --- | --- | --- | --- | --- | --- | --- | --- | --- | --- | --- | --- | --- | --- | --- | --- | --- | --- | --- |
| FC(F)(F)c1ccc(CNc2ccc(Cc3c[nH]c4ncc(Cl)cc34)cn2)cn1 [PEXIDARTINIB] | Active | Active |  |  |  |  |  |  |  |  |  |  |  |  |  |  |  |  |  |  |
| COc1ncc(F)cc1CNc1ccc(Cc2c[nH]c3ncc(C)cc23)c(F)n1 [PLX-5622] |  |  | < 6.00 | 77.958 | 59 | inactive | < 6.00 | < 6.00 | < 6.00 | 0 | 0.03 | < 6.00 | 270 | 89 | 0.273 | < 6.00 | < 6.00 | 0 | 0.14 | 0.488 |
